According to PMC6102747 (Molecular Medicine Reports, 2018):
Read-outs that look alike come from different tables or passages of the source.

Tests used:
OATP2B1 = experiment: Western blot protein expression in small intestine; format: in vivo, rats; conditions: vs control
Mrp2 [1] = experiment: RT-qPCR mRNA expression in small intestine and liver; format: in vivo, rats; conditions: vs control
Cyp3a2 [2] = format: in vivo, rats; conditions: vs control
Pxr [3] = experiment: RT-qPCR mRNA expression in small intestine and liver; format: in vivo, rats; conditions: small intestine, vs control, P<0.001
OATP1B2 = experiment: Western blot protein expression in liver; format: in vivo, rats; conditions: vs control
Cyp3a1 = experiment: RT-qPCR mRNA expression in small intestine and liver; format: in vivo, rats; conditions: vs control
Car [4] = experiment: Western blot protein expression in small intestine and liver; format: in vivo, rats; conditions: vs control
Ugt1a1 [5] = experiment: RT-qPCR mRNA expression in small intestine and liver; format: in vivo, rats; conditions: vs control
Pxr [6] = format: in vivo, rats; conditions: vs control
Car [7] = experiment: RT-qPCR mRNA expression in small intestine and liver; format: in vivo, rats; conditions: vs control
Gstm1 [8] = experiment: RT-qPCR mRNA expression in liver; format: in vivo, rats; conditions: vs control
Slco1b2 = experiment: RT-qPCR mRNA expression in liver; format: in vivo, rats; conditions: vs control
Cyp3a2 [9] = experiment: RT-qPCR mRNA expression in small intestine and liver; format: in vivo, rats; conditions: vs control
[10] = Pharmacokinetics of CsA after oral administration; format: in vivo, Sprague-Dawley rats; conditions: rats; for increase in the CL/F of CsA / increase in the V/F of CsA / decrease in AUC0-t of CsA / decrease in AUC0-∞ of CsA / decrease in Cmax of CsA: oral CsA 10 mg/kg; for decrease in AUC0-t of CsA / decrease in AUC0-∞ of CsA / decrease in Cmax of CsA: vs control; for decrease in Cmax of CsA: P>0.05
[11] = Pharmacokinetics of CsA after intravenous administration; format: in vivo, Sprague-Dawley rats; conditions: rats, i.v. CsA 2.5 mg/kg, Q3GA 5 mg/kg i.v. 7 days
Bcrp = experiment: Western blot protein expression in small intestine and liver; format: in vivo, rats; conditions: vs control
Ugt1a1 [12] = experiment: as above; format: in vivo, rats; conditions: vs control, P<0.001
Gstm1 [13] = experiment: Western blot protein expression in liver; format: in vivo, rats; conditions: vs control
Mrp2 [14] = experiment: Western blot protein expression in small intestine and liver; format: in vivo, rats; conditions: vs control, P<0.001
Mdr1 = experiment: RT-qPCR mRNA expression in small intestine and liver; format: in vivo, rats; conditions: vs control
Outline: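 Rats, 3 per group, dosed once daily for 7 days: phosphate buffer 5 ml/kg i.v., test compound 2.5/5/10 mg/kg i.v. in phosphate buffer, ketoconazole 75 mg/kg i.g. in olive oil, or verapamil 4 mg/kg i.g. in water. Olive oil 5 ml/kg gavaged 30 min after day-7 dose. Killed 24 h post-dose after overnight fast; liver and intestinal mucosa snap-frozen. qPCR: 40 cycles, 58°C annealing; 2−ΔΔCq.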

[15] = low-dose Q3GA 2.5 mg/kg i.v. 7 days, P<0.001
[16] = middle-dose Q3GA 5 mg/kg i.v. 7 days, P<0.01
[17] = liver, high-dose Q3GA 10 mg/kg i.v. 7 days, P<0.05
[18] = liver, low-dose Q3GA 2.5 mg/kg i.v. 7 days, P<0.001
[19] = liver, middle-dose Q3GA 5 mg/kg i.v. 7 days, P<0.01
[20] = small intestine, high-dose Q3GA 10 mg/kg i.v. 7 days, P<0.01
[21] = small intestine, low-dose Q3GA 2.5 mg/kg i.v. 7 days, P<0.001
[22] = small intestine, middle-dose Q3GA 5 mg/kg i.v. 7 days, P<0.01
[23] = liver, middle-dose Q3GA 5 mg/kg i.v. 7 days, P<0.001
[24] = small intestine, middle-dose Q3GA 5 mg/kg i.v. 7 days
[25] = high-dose Q3GA 10 mg/kg i.v. 7 days
[26] = low-dose Q3GA 2.5 mg/kg i.v. 7 days
[27] = middle-dose Q3GA 5 mg/kg i.v. 7 days
[28] = small intestine, high-dose Q3GA 10 mg/kg i.v. 7 days, P<0.05
[29] = liver, low-dose Q3GA 2.5 mg/kg i.v. 7 days, P<0.01
[30] = small intestine, high-dose Q3GA 10 mg/kg i.v. 7 days, P<0.001
[31] = small intestine, middle-dose Q3GA 5 mg/kg i.v. 7 days, P<0.05
[32] = liver, high-dose Q3GA 10 mg/kg i.v. 7 days, P<0.01
[33] = liver, middle-dose Q3GA 5 mg/kg i.v. 7 days, P<0.05
[34] = liver, low-dose Q3GA 2.5 mg/kg i.v. 7 days
[35] = small intestine, high-dose Q3GA 10 mg/kg i.v. 7 days
[36] = small intestine, low-dose Q3GA 2.5 mg/kg i.v. 7 days

O=c1c(O[C@@H]2O[C@H](CO)[C@@H](O)[C@H](O)[C@H]2O)c(-c2ccc(O)c(O)c2)oc2cc(O)cc(O)c12 [Q3GA, Quercetin-3-O-β-D-glucoside]
decrease in OATP2B1 protein expression (OATP2B1; high-dose Q3GA 10 mg/kg i.v. 7 days, P<0.01): 51.44% | decrease in OATP2B1 protein expression (OATP2B1; [15]): 86.44% | decrease in OATP2B1 protein expression (OATP2B1; [16]): 42.21% | decrease in Mrp2 mRNA expression (Mrp2 [1]; [17]): 20.44% | decrease in Mrp2 mRNA expression (Mrp2 [1]; [18]): 68.86% | decrease in Mrp2 mRNA expression (Mrp2 [1]; [19]): 32.70% | decrease in Mrp2 mRNA expression (Mrp2 [1]; [20]): 28.66% | decrease in Mrp2 mRNA expression (Mrp2 [1]; [21]): 66.03% | decrease in Mrp2 mRNA expression (Mrp2 [1]; [22]): 34.53% | decrease in CYP3A2 protein expression (Cyp3a2 [2]; liver, high-dose Q3GA 10 mg/kg i.v. 7 days, P<0.001): 47.16% | decrease in CYP3A2 protein expression (Cyp3a2 [2]; [18]): 54.18% | decrease in CYP3A2 protein expression (Cyp3a2 [2]; [23]): 33.07% | decrease in CYP3A2 protein expression (Cyp3a2 [2]; [20]): 38.67% | decrease in CYP3A2 protein expression (Cyp3a2 [2]; [21]): 55.28% | decrease in CYP3A2 protein expression (Cyp3a2 [2]; [24]): 21.68% | increase in Pxr mRNA expression (Pxr [3]; [25]): 200.21% | increase in Pxr mRNA expression (Pxr [3]; [26]): 415.18% | increase in Pxr mRNA expression (Pxr [3]; [27]): 130.03% | decrease in OATP1B2 protein expression (OATP1B2; [25]): 33.73% | decrease in OATP1B2 protein expression (OATP1B2; low-dose Q3GA 2.5 mg/kg i.v. 7 days, P<0.01): 67.47% | decrease in OATP1B2 protein expression (OATP1B2; [27]): 26.52% | decrease in Cyp3a1 mRNA expression (Cyp3a1; [17]): 33.73% | decrease in Cyp3a1 mRNA expression (Cyp3a1; [18]): 65.14% | decrease in Cyp3a1 mRNA expression (Cyp3a1; [23]): 54.94% | decrease in Cyp3a1 mRNA expression (Cyp3a1; [28]): 43.57% | decrease in Cyp3a1 mRNA expression (Cyp3a1; [21]): 63.78% | decrease in Cyp3a1 mRNA expression (Cyp3a1; [24]): 26.08% | increase in CAR protein expression (Car [4]; liver, high-dose Q3GA 10 mg/kg i.v. 7 days, not significant): 211.76% | increase in CAR protein expression (Car [4]; [29]): 456.37% | increase in CAR protein expression (Car [4]; liver, middle-dose Q3GA 5 mg/kg i.v. 7 days, not significant): 208.32% | increase in CAR protein expression (Car [4]; [20]): 91.07% | increase in CAR protein expression (Car [4]; [21]): 235.46% | increase in CAR protein expression (Car [4]; [22]): 78.59% | decrease in Ugt1a1 mRNA expression (Ugt1a1 [5]; [17]): 41.04% | decrease in Ugt1a1 mRNA expression (Ugt1a1 [5]; [18]): 76.13% | decrease in Ugt1a1 mRNA expression (Ugt1a1 [5]; [19]): 48.78% | decrease in Ugt1a1 mRNA expression (Ugt1a1 [5]; [30]): 37.83% | decrease in Ugt1a1 mRNA expression (Ugt1a1 [5]; [21]): 70.14% | decrease in Ugt1a1 mRNA expression (Ugt1a1 [5]; [31]): 24.08% | increase in PXR protein expression (Pxr [6]; [29]): 182.93% | increase in PXR protein expression (Pxr [6]; [20]): 147.68% | increase in PXR protein expression (Pxr [6]; [21]): 258.85% | increase in PXR protein expression (Pxr [6]; [31]): 81.66% | increase in Car mRNA expression (Car [7]; [32]): 74.60% | increase in Car mRNA expression (Car [7]; [18]): 224.76% | increase in Car mRNA expression (Car [7]; [23]): 98.73% | increase in Car mRNA expression (Car [7]; [28]): 117.54% | increase in Car mRNA expression (Car [7]; [21]): 265.44% | increase in Car mRNA expression (Car [7]; [31]): 99.57% | increase in Gstm1 mRNA expression (Gstm1 [8]; [25]): 75.09% | increase in Gstm1 mRNA expression (Gstm1 [8]; [15]): 248.40% | increase in Gstm1 mRNA expression (Gstm1 [8]; [27]): 85.41% | decrease in Slco1b2 mRNA expression (Slco1b2; high-dose Q3GA 10 mg/kg i.v. 7 days, P<0.001): 53.54% | decrease in Slco1b2 mRNA expression (Slco1b2; [15]): 68.06% | decrease in Slco1b2 mRNA expression (Slco1b2; [16]): 38.39% | decrease in Cyp3a2 mRNA expression (Cyp3a2 [9]; [32]): 34.64% | decrease in Cyp3a2 mRNA expression (Cyp3a2 [9]; [18]): 64.68% | decrease in Cyp3a2 mRNA expression (Cyp3a2 [9]; [33]): 26.18% | decrease in Cyp3a2 mRNA expression (Cyp3a2 [9]; [30]): 39.36% | decrease in Cyp3a2 mRNA expression (Cyp3a2 [9]; [21]): 49.70% | decrease in Cyp3a2 mRNA expression (Cyp3a2 [9]; [24]): 17.93% | effect on bioavailability of oral CsA ([10]; Q3GA 2.5, 5 or 10 mg/kg i.v. for 7 consecutive days): reduced the bioavailability of oral CsA | increase in the CL/F of CsA ([10]; Q3GA 5 mg/kg daily i.v. 7 days): 72.71% | increase in the V/F of CsA ([10]; Q3GA 5 mg/kg daily i.v. 7 days, P<0.01): 103.32% | increase in the CL/F of CsA ([10]; Q3GA 10 mg/kg daily i.v. 7 days): 79.57% | increase in the V/F of CsA ([10]; Q3GA 10 mg/kg daily i.v. 7 days, P<0.05): 93.19% | decrease in AUC0-t of CsA [10, 25]: 47.79% | decrease in AUC0-∞ of CsA [10, 25]: 46.30% | decrease in Cmax of CsA [10, 25]: 40.41% | decrease in AUC0-t of CsA [10, 26]: 34.26% | decrease in AUC0-∞ of CsA [10, 26]: 34.66% | decrease in Cmax of CsA [10, 26]: 33.12% | decrease in AUC0-t of CsA [10, 27]: 36.32% | decrease in AUC0-∞ of CsA [10, 27]: 34.81% | effect on blood concentration of CsA after intravenous injection of CsA [11]: not affected | decrease in BCRP protein expression (Bcrp; [17]): 30.86% | decrease in BCRP protein expression (Bcrp; [18]): 69.78% | decrease in BCRP protein expression (Bcrp; [33]): 27.73% | decrease in BCRP protein expression (Bcrp; [20]): 36.44% | decrease in BCRP protein expression (Bcrp; [21]): 70.61% | decrease in BCRP protein expression (Bcrp; [31]): 32.93% | decrease in UGT1A1 protein expression (Ugt1a1 [12]; liver, high-dose Q3GA 10 mg/kg i.v. 7 days): 49.63% | decrease in UGT1A1 protein expression (Ugt1a1 [12]; [34]): 71.06% | decrease in UGT1A1 protein expression (Ugt1a1 [12]; liver, middle-dose Q3GA 5 mg/kg i.v. 7 days): 38.05% | decrease in UGT1A1 protein expression (Ugt1a1 [12]; [35]): 46.57% | decrease in UGT1A1 protein expression (Ugt1a1 [12]; [36]): 76.81% | decrease in UGT1A1 protein expression (Ugt1a1 [12]; [24]): 36.26% | increase in GSTM1 protein expression (Gstm1 [13]; high-dose Q3GA 10 mg/kg i.v. 7 days, P<0.05): 229.75% | increase in GSTM1 protein expression (Gstm1 [13]; [15]): 417.29% | increase in GSTM1 protein expression (Gstm1 [13]; [27]): 159.37% | decrease in MRP2 protein expression (Mrp2 [14]; [34]): 70.70% | decrease in MRP2 protein expression (Mrp2 [14]; [35]): 50.84% | decrease in MRP2 protein expression (Mrp2 [14]; [36]): 75.95% | decrease in MRP2 protein expression (Mrp2 [14]; [24]): 42.60% | decrease in Mdr1 mRNA expression (Mdr1; [32]): 47.32% | decrease in Mdr1 mRNA expression (Mdr1; [18]): 67.60% | decrease in Mdr1 mRNA expression (Mdr1; [33]): 45.09% | decrease in Mdr1 mRNA expression (Mdr1; [30]): 33.33% | decrease in Mdr1 mRNA expression (Mdr1; [21]): 47.47% | decrease in Mdr1 mRNA expression (Mdr1; small intestine, middle-dose Q3GA 5 mg/kg i.v. 7 days, P<0.001): 17.51%
